Experimental data taken from ChEMBL document CHEMBL1144297, “Design and synthesis of macrocycles active against vancomycin-resistant enterococci (VRE): the interplay between d-Ala-d-Lac binding and hydrophobic effect” (2005).
≈ marks a conversion by molar mass, not a printed value. Starred links: 1 amine or outer side, 2 acyl side, 3 side chain; linkers in the order of their positions; H or OH if unused. Positions of bridges follow the written chain, without caps; N, C: chain ends. Non-standard residues stand in square brackets, D forms with d. Residues, ends and D or L forms follow the SMILES beside them. *: point of attachment. X1 = O=C1C[C@@H](C(=O)[*:2])N([*:1])C[C@H]1CS[C@@H]1CN2CCC1CC2; NMePhe(4-NMe2) = CN[C@@H](Cc1ccc(N(C)C)cc1)C(=O)O; Picolinoyl(3-OH) = O=C(c1ncccc1O)*; Phg = N[C@H](C(=O)O)c1ccccc1; dAbu = CC[C@@H](N)C(=O)O

Key:
Enterococcus faecalis [1] = test: Minimum inhibitory concentration against vancomycin sensitive Enterococci faecalis L559 strain was determined; assay type: functional
In short: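 Standard microdilution MIC assay against strain L559, isogenic with L560.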

Enterococcus faecalis [2] = test: Minimum inhibitory concentration against vancomycin resistant Enterococci faecalis L560 strain was determined; assay type: functional
In short: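 Standard microdilution MIC assay against strain L560, which forms an isogenic pair with L559.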

Staphylococcus aureus = test: Minimum inhibitory concentration against Staphylococcus aureus L613 strain was determined
Enterococcus faecium [3] = test: Minimum inhibitory concentration against vancomycin sensitive Enterococci faecium L568 strain was determined; assay type: functional
In short: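 Standard microdilution assay giving the minimum inhibitory concentration. The test organism is strain L568, which is isogenic with L569.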

Enterococcus faecium [4] = test: Minimum inhibitory concentration against vancomycin resistant Enterococci faecium L2215 strain was determined; assay type: functional
In short: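 Standard microdilution MIC assay against strain L2215, a Van-A clinical isolate.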

[5] = Enterococcus faecalis, read-out: MIC
[6] = Enterococcus faecium, read-out: MIC

Structure (SMILES)	MIC (Enterococcus faecalis [1]; [5]) [µg/mL]	MIC (Enterococcus faecalis [2]; [5]) [µg/mL]	MIC (Staphylococcus aureus) [µg/mL]	MIC (Enterococcus faecium [3]; [6]) [µg/mL]	MIC (Enterococcus faecium [4]; [6]) [µg/mL]	MIC (Enterococcus faecalis [1]) [µg/mL]	MIC (Enterococcus faecium [4]) [µg/mL]	MIC (Enterococcus faecalis [2]) [µg/mL]	MIC (Enterococcus faecium [3]) [µg/mL]
COC(=O)[C@H](N)C1NC(=O)[C@H](Cc2ccccc2)NC(=O)[C@H](NC(=O)[C@H](N)CC(C)C)Cc2ccc(c([N+](=O)[O-])c2)Oc2cc1cc(O)c2OC.Cl (some centres not stated)	512	512	> 1020	> 1020					
CCN(CC)CCS(=O)(=O)[C@@H]1CCN2C(=O)c3coc(n3)CC(=O)C[C@H](O)/C=C(C)/C=C/CNC(=O)/C=C/[C@@H](C)[C@@H](C(C)C)OC(=O)[C@@H]12.CC[C@H]1NC(=O)[C@@H](NC(=O)c2ncccc2O)[C@@H](C)OC(=O)[C@H](c2ccccc2)NC(=O)[C@@H]2CC(=O)[C@H](CS[C@@H]3CN4CCC3CC4)CN2C(=O)[C@H](Cc2ccc(N(C)C)cc2)N(C)C(=O)[C@@H]2CCCN2C1=O [QUINUPRISTIN/DALFOPRISTIN] ({Picolinoyl(3-OH)}-T[dAbu]P[NMePhe(4-NMe2)][X1][Phg]; ester 1-C)	4	8	1	4	4				
CCCCCCCCCCCNC(=O)N[C@@H](C(=O)O)C1NC(=O)[C@H](Cc2ccccc2)NC(=O)[C@H](NC(=O)[C@H](N)CC(C)C)Cc2ccc(c([N+](=O)[O-])c2)Oc2cc1cc(OC1OC(O)C(O)C(O)C1NC(=O)CCCCCCCCCCC)c2OC.Cl (some centres not stated)	8	8	> 256	256	32				
CCCCCCCCCCCC(=O)NC1C(Oc2cc3cc(c2OC)Oc2ccc(cc2[N+](=O)[O-])C[C@@H](NC(=O)[C@H](N)CC(C)C)C(=O)N[C@@H](Cc2ccccc2)C(=O)NC3[C@@H](NC(C)=O)C(=O)O)OC(O)C(O)C1O.Cl (some centres not stated)	64	64	> 1020	> 1020	1020				
CCCCCCCCCCCC(=O)N[C@@H](C(=O)O)C1NC(=O)[C@H](Cc2ccccc2)NC(=O)[C@H](NC(=O)[C@H](N)CC(C)C)Cc2ccc(c([N+](=O)[O-])c2)Oc2cc1cc(O)c2OC.Cl (stereo in doubt; 2e)						8	16	8	>128
CCCCCCCCCCCNC(=O)N[C@@H](C(=O)O)C1NC(=O)[C@H](Cc2ccccc2)NC(=O)[C@H](N)Cc2ccc(c([N+](=O)[O-])c2)Oc2cc1cc(O)c2OC.Cl (some centres not stated)	128	> 128	> 128	128	> 128				
COc1c(O)cc2cc1Oc1ccc(cc1[N+](=O)[O-])C[C@@H](NC(=O)[C@H](N)CC(C)C)C(=O)N[C@@H](Cc1ccccc1)C(=O)NC2[C@@H](NC(C)=O)C(=O)O.Cl (some centres not stated)	> 1020		> 1020	> 1020					
CCCCCCCCCCCC(=O)N[C@@H](C(=O)O)C1NC(=O)[C@H](Cc2ccccc2)NC(=O)[C@H](NC(=O)[C@H](N)CC(C)C)Cc2ccc(c([N+](=O)[O-])c2)Oc2cc1cc(O)c2OC.Cl (stereo in doubt; 2d)	4	4	64	128	8				
CCCCCCCCCCCC(=O)N[C@@H](C(=O)O)C1NC(=O)[C@H](Cc2ccccc2)NC(=O)[C@H](NC(=O)[C@H](N)CC(C)C)Cc2ccc(cc2)Oc2cc1cc(O)c2OC.Cl (some centres not stated)	128	128	> 128	> 128					
CC(=O)N[C@@H]1[C@H](Oc2c3cc4cc2Oc2ccc(cc2Cl)[C@@H](O[C@@H]2O[C@@H](CO)[C@@H](O)[C@H](O)[C@@H]2NC(C)=O)[C@@H]2NC(=O)[C@H](NC(=O)[C@@H]4NC(=O)[C@H]4NC(=O)[C@@H](Cc5ccc(c(Cl)c5)O3)NC(=O)[C@H](N)c3ccc(O)c(c3)Oc3cc(O)cc4c3)c3ccc(O)c(c3)-c3c(O[C@H]4O[C@H](CO)[C@@H](O)[C@@H](O)[C@@H]4O)cc(O)cc3[C@@H](C(=O)O)NC2=O)O[C@@H](CO)[C@@H](O)[C@@H]1O	0.125 (≈ 0.0707 µM)	64 (≈ 36.2 µM)	1 (≈ 0.566 µM)	0.5 (≈ 0.283 µM)	> 128				
CN[C@H](CC(C)C)C(=O)N[C@H]1C(=O)N[C@@H](CC(N)=O)C(=O)N[C@H]2C(=O)N[C@H]3C(=O)N[C@H](C(=O)N[C@H](C(=O)O)c4cc(O)cc(O)c4-c4cc3ccc4O)[C@H](O)c3ccc(c(Cl)c3)Oc3cc2cc(c3O[C@@H]2O[C@H](CO)[C@@H](O)[C@H](O)[C@H]2O[C@H]2C[C@](C)(N)[C@H](O)[C@H](C)O2)Oc2ccc(cc2Cl)[C@H]1O [VANCOMYCIN]	1 (≈ 0.69 µM)	> 128			> 128				
COC(=O)[C@@H](C1NC(=O)[C@H](Cc2ccccc2)NC(=O)[C@H](NC(=O)[C@H](N)CC(C)C)Cc2ccc(c([N+](=O)[O-])c2)Oc2cc1cc(OC)c2OC)N(C)C.Cl (some centres not stated)	128	128	> 128	> 128					
CCCCCCCCCCCC(=O)N[C@@H](C(=O)O)C1NC(=O)[C@H](Cc2ccccc2)NC(=O)[C@H](NC(=O)[C@H](N)CC(C)C)Cc2ccc(c([N+](=O)[O-])c2)Oc2cc1cc(OCc1ccccc1)c2OC.Cl (some centres not stated)	8	4	128	256	16				
